Activity calls are given as the source filed them. The calls are words filed in the database; no cut-off is given here.
Tests used:
[1] = molecular target: T1, Epidermal growth factor receptor (Homo sapiens, UniProt P00533, C797S/L858R/T790M); assay: Inhibition of EGFR L858R/T790M/C797S triple mutant (unknown origin) using fluoresceine-labelled poly-GT peptide as substrate incubated for 1 hr by TR-FRET assay
[2] = molecular target: T1, Epidermal growth factor receptor; assay: Inhibition of EGFR L858R/T790M/C797S triple mutant (unknown origin) using fluoresceine-labelled poly-GT peptide as substrate preincubated with enzyme for 3 hrs followed by substrate and ATP addition by TR-FRET assay
[3] = test system: BaF3; assay: Cytotoxicity against mouse BaF3 cells harboring EGFR L858R/T790M/C797S triple mutant assessed as inhibition of cell proliferation measured after 72 hrs by MTS assay; type: functional, cell-based
Procedure, shortened: (§1)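 Ba/F3 cells carrying the respective EGFR triple mutant, grown in RPMI-1640 with 2 mM glutamine and 10% FBS at 37°C, 5% CO2. Seeded 20000 cells/well and treated the same day with increasing concentrations (DMSO ≤0.1% final). Viability read by MTS after 72 h, expressed as % inhibition versus untreated controls; at least three independent experiments.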

[4] = test system: Epidermal growth factor receptor (Homo sapiens), P00533 [L858R,T790M,C797S]; assay: Ratio of IC50 for EGFR L858R/T790M/C797S triple mutant (unknown origin) using fluoresceine-labelled poly-GT peptide as substrate incubated for 1 hr to IC50 for EGFR L858R/T790M/C797S triple mutant (unknown origin) using fluoresceine-labelled poly-GT peptide as substrate preincubated with enzyme for 3 hrs followed by substrate and ATP addition
[5] = test system: Epidermal growth factor receptor (Homo sapiens), P00533 [L858R,T790M,C797S]; assay: Irreversible inhibiton of EGFR L858R/T790M/C797S triple mutant (unknown origin) assessed as residual enzyme activity using fluoresceine-labelled poly-GT peptide as substrate preincubated with enzyme for 3 hrs at 10XIC50 followed by 100-fold dilution and measured after 30 mins by rapid dilution assay based TR-FRET analysis; conditions: time 210.0 min
Procedure, shortened: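 It was then diluted 100-fold into Kinase Buffer A containing poly-GT substrate and 9 μM ATP. After 30 min, EDTA quench plus Eu-PY20 were added for 30 min before TR-FRET. Activity is given as % of no-inhibitor control; n = 5.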

[6] = molecular target: RAC-beta serine/threonine-protein kinase (Homo sapiens) (UniProt P31751); assay: Inhibition of His-tagged full length human recombinant AKT2 expressed in baculovirus expression system at 100 nM by Z'-LYTE assay
Chain of RAC-beta serine/threonine-protein kinase (Homo sapiens) (P31751 whole entry): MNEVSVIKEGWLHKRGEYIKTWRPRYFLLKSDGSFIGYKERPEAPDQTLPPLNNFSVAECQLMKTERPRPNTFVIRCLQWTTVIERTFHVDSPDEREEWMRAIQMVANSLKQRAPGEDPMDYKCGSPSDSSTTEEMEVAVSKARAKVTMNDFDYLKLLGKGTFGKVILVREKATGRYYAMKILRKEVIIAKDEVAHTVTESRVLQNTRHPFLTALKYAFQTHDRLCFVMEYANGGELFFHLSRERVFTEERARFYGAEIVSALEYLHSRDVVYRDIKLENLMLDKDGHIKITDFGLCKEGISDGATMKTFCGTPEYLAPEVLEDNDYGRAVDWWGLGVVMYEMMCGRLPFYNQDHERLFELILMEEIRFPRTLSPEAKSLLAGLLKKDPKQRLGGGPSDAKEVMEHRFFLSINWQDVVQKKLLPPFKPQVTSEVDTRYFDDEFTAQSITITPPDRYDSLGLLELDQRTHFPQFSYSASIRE
Procedure, shortened: (§2)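 Z'-LYTE FRET kinase panel; phosphorylation of a reference peptide measured with ATP at each enzyme's Km. Compounds tested in 1% DMSO at 0.1 and/or 1 μM. Values are means of two independent experiments with standard deviations.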

[7] = molecular target: AMP-activated protein kinase, AMPK (Homo sapiens) (UniProt P54646+O43741+P54619+Q9UGJ0+Q9Y478+Q13131+Q9UGI9); assay: Inhibition of human recombinant AMPK at 100 nM by Z'-LYTE assay; type: protein-complex assay; procedure, shortened: as §2
[8] = molecular target: T2, Aurora kinase A (Homo sapiens) (UniProt O14965); assay: Inhibition of His-tagged human full length recombinant AURKA expressed in baculovirus expression system at 100 nM by Z'-LYTE assay; procedure, shortened: as §2
T2 sequence (whole entry): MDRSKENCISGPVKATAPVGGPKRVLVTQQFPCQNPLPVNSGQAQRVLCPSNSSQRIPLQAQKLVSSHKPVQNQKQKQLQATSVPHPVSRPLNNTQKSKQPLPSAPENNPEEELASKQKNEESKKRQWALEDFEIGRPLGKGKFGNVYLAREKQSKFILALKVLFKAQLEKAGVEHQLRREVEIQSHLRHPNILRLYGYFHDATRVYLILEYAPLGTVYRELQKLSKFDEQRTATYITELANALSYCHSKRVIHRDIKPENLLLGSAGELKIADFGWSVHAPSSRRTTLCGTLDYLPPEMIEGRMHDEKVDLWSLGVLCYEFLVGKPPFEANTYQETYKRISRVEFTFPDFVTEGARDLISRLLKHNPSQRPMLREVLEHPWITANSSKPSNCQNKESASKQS

[9] = molecular target: Cyclin-dependent kinase 2 (Homo sapiens) (UniProt P24941); assay: Inhibition of human recombinant CDK2 at 100 nM by Z'-LYTE assay; procedure, shortened: as §2
[10] = molecular target: Cyclin-dependent kinase 5 (Homo sapiens) (UniProt Q00535); assay: Inhibition of GST/His-tagged human full length recombinant CDK5 expressed in baculovirus expression system at 100 nM by Z'-LYTE assay; procedure, shortened: as §2
Chain of Cyclin-dependent kinase 5 (Homo sapiens) (Q00535 whole entry, looked up): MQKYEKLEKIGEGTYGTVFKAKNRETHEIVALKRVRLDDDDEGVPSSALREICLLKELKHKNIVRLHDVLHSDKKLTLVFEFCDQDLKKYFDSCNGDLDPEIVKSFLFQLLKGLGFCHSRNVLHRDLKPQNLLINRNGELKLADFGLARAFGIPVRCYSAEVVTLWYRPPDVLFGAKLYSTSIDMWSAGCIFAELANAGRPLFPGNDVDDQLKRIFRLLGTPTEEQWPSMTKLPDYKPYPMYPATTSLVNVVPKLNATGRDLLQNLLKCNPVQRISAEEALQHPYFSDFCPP

[11] = molecular target: Tyrosine-protein kinase Blk (Homo sapiens) (UniProt P51451); assay: Inhibition of His-tagged human full length recombinant BLK expressed in baculovirus expression system at 100 nM by Z'-LYTE assay; procedure, shortened: as §2
Chain of Tyrosine-protein kinase Blk (Homo sapiens) (P51451 2-505 limits assumed): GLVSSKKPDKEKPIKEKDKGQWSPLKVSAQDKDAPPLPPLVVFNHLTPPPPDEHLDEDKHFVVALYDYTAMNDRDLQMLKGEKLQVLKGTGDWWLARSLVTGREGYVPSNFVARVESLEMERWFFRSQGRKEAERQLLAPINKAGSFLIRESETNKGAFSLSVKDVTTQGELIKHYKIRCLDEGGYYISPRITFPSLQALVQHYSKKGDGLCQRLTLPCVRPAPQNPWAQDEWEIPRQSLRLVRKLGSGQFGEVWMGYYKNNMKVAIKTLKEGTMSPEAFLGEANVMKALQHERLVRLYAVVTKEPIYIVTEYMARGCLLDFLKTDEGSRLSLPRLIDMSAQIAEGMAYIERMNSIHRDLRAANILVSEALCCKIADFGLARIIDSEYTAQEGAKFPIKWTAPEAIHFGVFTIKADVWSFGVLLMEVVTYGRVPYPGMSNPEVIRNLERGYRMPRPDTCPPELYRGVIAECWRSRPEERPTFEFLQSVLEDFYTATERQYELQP

[12] = molecular target: Tyrosine-protein kinase Lck (Homo sapiens) (UniProt P06239); assay: Inhibition of human recombinant LCK at 100 nM by Z'-LYTE assay; procedure, shortened: as §2
Chain of Tyrosine-protein kinase Lck (Homo sapiens) (P06239 2-509 limits assumed): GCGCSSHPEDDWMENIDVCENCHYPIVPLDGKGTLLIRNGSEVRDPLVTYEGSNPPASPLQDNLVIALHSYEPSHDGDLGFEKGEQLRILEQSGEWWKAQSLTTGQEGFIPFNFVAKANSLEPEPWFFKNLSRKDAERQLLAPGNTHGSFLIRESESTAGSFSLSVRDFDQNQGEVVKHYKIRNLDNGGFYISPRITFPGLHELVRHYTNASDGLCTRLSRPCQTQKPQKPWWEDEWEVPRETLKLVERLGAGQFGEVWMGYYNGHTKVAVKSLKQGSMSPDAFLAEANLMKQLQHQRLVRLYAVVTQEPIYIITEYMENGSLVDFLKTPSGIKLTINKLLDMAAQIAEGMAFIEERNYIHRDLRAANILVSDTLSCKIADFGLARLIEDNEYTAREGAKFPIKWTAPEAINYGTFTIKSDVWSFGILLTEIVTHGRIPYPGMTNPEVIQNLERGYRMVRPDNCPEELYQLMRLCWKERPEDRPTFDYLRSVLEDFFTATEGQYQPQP

[13] = molecular target: Proto-oncogene tyrosine-protein kinase Src (Homo sapiens) (UniProt P12931); assay: Inhibition of C-terminal His-tagged human recombinant SRC expressed in baculovirus expression system at 100 nM by Z'-LYTE assay; procedure, shortened: as §2
Chain of Proto-oncogene tyrosine-protein kinase Src (Homo sapiens) (P12931 2-536 limits assumed): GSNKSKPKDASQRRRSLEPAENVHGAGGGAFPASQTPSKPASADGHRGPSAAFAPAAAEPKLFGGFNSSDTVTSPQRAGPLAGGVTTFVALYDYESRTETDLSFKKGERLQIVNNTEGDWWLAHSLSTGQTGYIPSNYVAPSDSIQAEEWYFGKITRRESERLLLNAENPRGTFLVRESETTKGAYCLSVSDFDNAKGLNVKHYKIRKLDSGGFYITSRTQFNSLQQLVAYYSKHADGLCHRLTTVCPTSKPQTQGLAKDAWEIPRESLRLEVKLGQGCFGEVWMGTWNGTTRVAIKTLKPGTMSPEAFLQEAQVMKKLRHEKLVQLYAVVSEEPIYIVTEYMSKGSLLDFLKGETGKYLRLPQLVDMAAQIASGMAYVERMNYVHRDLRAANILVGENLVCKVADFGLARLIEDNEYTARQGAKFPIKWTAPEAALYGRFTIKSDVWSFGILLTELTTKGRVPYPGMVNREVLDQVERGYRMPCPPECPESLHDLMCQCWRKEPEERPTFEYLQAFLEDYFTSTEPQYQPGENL

[14] = molecular target: Platelet-derived growth factor receptor alpha (Homo sapiens) (UniProt P16234); assay: Inhibition of GST-tagged human recombinant PDGFR alpha (550 to 1089 residues) expressed in baculovirus expression system at 100 to 1000 nM by Z'-LYTE assay; conditions: dose 100-1000 nM
Chain of Platelet-derived growth factor receptor alpha (Homo sapiens) (P16234 whole entry, the tested form may be a part): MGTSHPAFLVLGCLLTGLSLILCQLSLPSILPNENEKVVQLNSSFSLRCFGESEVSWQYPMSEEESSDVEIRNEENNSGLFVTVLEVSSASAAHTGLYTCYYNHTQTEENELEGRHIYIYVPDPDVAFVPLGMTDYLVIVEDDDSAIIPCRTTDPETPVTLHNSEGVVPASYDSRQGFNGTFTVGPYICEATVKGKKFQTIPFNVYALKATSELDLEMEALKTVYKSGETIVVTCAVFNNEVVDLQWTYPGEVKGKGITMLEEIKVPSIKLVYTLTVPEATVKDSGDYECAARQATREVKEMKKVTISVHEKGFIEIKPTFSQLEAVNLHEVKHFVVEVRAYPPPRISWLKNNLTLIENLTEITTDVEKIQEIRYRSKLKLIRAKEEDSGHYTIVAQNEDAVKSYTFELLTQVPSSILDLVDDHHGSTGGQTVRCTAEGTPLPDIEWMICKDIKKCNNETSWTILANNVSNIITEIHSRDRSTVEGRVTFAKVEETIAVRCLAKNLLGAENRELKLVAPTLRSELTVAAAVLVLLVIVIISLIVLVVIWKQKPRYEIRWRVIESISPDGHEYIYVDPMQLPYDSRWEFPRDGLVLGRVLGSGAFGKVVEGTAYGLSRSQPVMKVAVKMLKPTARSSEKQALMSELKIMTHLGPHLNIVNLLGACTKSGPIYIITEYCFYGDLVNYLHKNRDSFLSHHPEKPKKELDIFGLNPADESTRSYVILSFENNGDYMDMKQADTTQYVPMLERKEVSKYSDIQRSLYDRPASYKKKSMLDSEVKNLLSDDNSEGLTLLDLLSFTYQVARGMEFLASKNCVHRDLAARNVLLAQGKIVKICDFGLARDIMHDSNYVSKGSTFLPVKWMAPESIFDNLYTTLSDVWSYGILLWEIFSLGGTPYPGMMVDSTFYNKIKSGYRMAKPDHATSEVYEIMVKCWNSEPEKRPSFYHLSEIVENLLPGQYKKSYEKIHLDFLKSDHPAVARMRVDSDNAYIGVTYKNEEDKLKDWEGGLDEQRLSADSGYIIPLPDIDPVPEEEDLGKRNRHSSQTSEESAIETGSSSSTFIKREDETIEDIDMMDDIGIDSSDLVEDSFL

[15] = molecular target: Rho-associated protein kinase 1 (Homo sapiens) (UniProt Q13464); assay: Inhibition of GST-tagged human recombinant ROCK1 (1 to 535 residues) expressed in baculovirus expression system at 100 to 1000 nM by Z'-LYTE assay; conditions: dose 100-1000 nM
Chain of Rho-associated protein kinase 1 (Homo sapiens) (Q13464 2-1354 limits assumed): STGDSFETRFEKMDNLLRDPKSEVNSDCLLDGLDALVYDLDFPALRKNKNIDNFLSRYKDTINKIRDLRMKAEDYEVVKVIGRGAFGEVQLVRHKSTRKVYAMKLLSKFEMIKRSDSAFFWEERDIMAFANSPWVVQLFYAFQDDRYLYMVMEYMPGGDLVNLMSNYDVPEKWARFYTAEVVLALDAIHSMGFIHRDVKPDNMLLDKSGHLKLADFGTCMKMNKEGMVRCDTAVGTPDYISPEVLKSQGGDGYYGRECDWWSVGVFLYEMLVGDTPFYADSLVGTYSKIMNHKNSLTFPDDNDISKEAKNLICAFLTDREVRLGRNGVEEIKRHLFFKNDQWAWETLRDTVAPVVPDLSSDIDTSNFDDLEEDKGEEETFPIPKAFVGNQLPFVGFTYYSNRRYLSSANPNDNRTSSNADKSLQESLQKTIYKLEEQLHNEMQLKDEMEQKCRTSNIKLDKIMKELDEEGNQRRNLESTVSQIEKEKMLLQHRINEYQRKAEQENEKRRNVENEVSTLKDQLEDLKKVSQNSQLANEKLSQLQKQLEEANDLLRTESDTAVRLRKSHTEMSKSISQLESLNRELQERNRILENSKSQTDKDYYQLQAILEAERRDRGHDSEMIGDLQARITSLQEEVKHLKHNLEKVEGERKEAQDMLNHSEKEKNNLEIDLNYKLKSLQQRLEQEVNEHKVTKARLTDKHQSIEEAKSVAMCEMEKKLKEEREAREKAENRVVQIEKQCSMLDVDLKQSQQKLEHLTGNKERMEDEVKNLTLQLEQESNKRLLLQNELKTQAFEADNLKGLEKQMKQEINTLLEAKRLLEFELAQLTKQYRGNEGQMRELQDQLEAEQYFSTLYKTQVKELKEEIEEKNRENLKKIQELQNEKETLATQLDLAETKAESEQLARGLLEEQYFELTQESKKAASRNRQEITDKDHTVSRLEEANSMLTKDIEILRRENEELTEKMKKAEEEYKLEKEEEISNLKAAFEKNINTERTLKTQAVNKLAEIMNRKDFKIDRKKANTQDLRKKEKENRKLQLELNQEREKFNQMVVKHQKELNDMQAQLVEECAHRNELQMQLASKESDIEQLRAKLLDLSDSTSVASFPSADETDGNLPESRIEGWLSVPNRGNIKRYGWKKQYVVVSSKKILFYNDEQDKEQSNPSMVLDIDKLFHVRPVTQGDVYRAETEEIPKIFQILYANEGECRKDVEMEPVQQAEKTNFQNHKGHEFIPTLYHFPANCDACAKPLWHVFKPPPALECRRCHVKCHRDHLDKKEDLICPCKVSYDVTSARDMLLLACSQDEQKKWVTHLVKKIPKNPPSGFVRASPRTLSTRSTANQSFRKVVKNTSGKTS

[16] = test system: BaF3; assay: Cytotoxicity against mouse BaF3 cells harboring EGFR del19/T790M/C797S triple mutant assessed as inhibition of cell proliferation measured after 72 hrs by MTS assay; type: functional, cell-based; procedure, shortened: as §1
[17] = molecular target: Cyclin-dependent kinase 2 (Homo sapiens) (UniProt P24941); assay: Inhibition of human recombinant CDK2 at 1 uM by Z'-LYTE assay; procedure, shortened: as §2
[18] = molecular target: Cyclin-dependent kinase 5 (Homo sapiens) (UniProt Q00535); assay: Inhibition of GST/His-tagged human full length recombinant CDK5 expressed in baculovirus expression system at 1 uM by Z'-LYTE assay; procedure, shortened: as §2
[19] = molecular target: Tyrosine-protein kinase Lck (Homo sapiens) (UniProt P06239); assay: Inhibition of human recombinant LCK at 1 uM by Z'-LYTE assay; procedure, shortened: as §2
[20] = molecular target: Rho-associated protein kinase 1 (Homo sapiens) (UniProt Q13464); assay: Inhibition of GST-tagged human recombinant ROCK1 (1 to 535 residues) expressed in baculovirus expression system at 1 uM by Z'-LYTE assay; procedure, shortened: as §2
[21] = test system: Epidermal growth factor receptor (Homo sapiens), P00533 [L858R,T790M,C797S]; assay: Inhibition of EGFR L858R/T790M/C797S triple mutant (unknown origin) expressed in mouse Ba/F3 cells assessed as inhibition of EGF-stimulated receptor phosphorylation incubated for 4 hrs followed by EGF stimulation for 10 mins by western blot analysis; type: cell-based; conditions: BaF3, dose 10-1000 nM, time 250.0 min
Procedure, shortened: (§3)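 Ba/F3 cells expressing EGFR L858R/T790M/C797S were treated for 4 h across increasing concentrations (DMSO ≤0.1%), then stimulated with 100 ng/ml EGF for 10 min. Lysates were immunoblotted for pEGFR (Tyr1068), EGFR and actin.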

[22] = test system: Epidermal growth factor receptor (Homo sapiens), P00533 [L858R,T790M,C797S]; assay: Inhibition of EGFR L858R/T790M/C797S triple mutant (unknown origin) expressed in mouse Ba/F3 cells assessed as inhibition of EGF-stimulated receptor phosphorylation at 500 nM incubated for 4 hrs followed by EGF stimulation for 10 mins by western blot analysis; type: cell-based; conditions: BaF3, time 250.0 min; procedure, shortened: as §3

Structure (SMILES) | IC50 [1] | IC50 [2] | Ratio IC50 [4] | Activity [5] | inhibition [6] | inhibition [7] | inhibition [8] | inhibition [9] | inhibition [10] | inhibition [11] | inhibition [12] | inhibition [13] | Activity [16] | further results
C#CCNC(=O)c1cc(Nc2cc(C3CC3)[nH]n2)nc(N2CCN(Cc3ccc(S(=O)(=O)F)cc3)CC2)n1 | 244 nM | 6 nM | 40 | < 25% | Active | Active | Active | Active | Active | Active | Active | Active | Active | Activity [3]: Active; inhibition [14]: inactive; inhibition [15]: inactive
COc1cc(N2CCN(C(C)=O)CC2)ccc1Nc1ncc(Cl)c(Nc2ccc(NCc3ccc(S(=O)(=O)F)cc3)cc2)n1 | 110 nM | 1.5 nM | 70 | < 25% | inactive | inactive | 30% | inactive | inactive | inactive | inactive | inactive | inactive | inhibition [17]: 100%; inhibition [18]: 90%; inhibition [19]: 100%; inhibition [20]: < 25%; IC50 ([3]; BaF3, 72 h): 500 nM; inhibition [21]: Dose-Dependent Effect; inhibition [22]: 100%

From ChEMBL document CHEMBL4828755, “A sulfonyl fluoride derivative inhibits EGFRL858R/T790M/C797S by covalent modification of the catalytic lysine” (Eur J Med Chem, 2021)
